A selection: hits, their analogues and other compounds. The true share with any hit is near 9.6%.
BaF3 parental = parental Ba/F3 cell viability inhibition, counter-screen for JAK2V617F inhibitor project, murine pro-B, CellTiter-Glo luminescence. CellTiter-Glo ATP luminescence. inhibition, % at 5.6 µM. 220,000 compounds, 1.1% hits;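 active = inhibition above a per-campaign cutoff, the mean inhibition of all tested compounds plus 3 SD, cut at about 27% in these data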;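 note: 0% = DMSO wells and 100% = JAK Inhibitor I control wells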
APP 5UTR inh = inhibitors of APP translation via 5'UTR reporter, primary screen, APP 5'UTR luciferase, SH-SY5Y cells. SH-SY5Y APP 5'UTR-luciferase reporter, luminescence. inhibition, % at 2 µM. 190,000 compounds, 0.82% hits. AID 1285, 2008;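 active = inhibition above a set limit, derived from the sample mean plus 3 SD, cut at about 45% in these data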
Lmaj promast = Leishmania major promastigote growth inhibition, primary screen | Leishmania major promastigotes, resazurin fluorescence viability | inhibition, % at 10 µM | 200,000 compounds, 9% hits | AID 1063, 2008; in the data active = inhibition above about 50%;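 note: promastigotes grown with compound for 44 hours at 28 °C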
MT stabilizer = microtubule stabilizers in HeLa cells, primary screen, imaging, high-content imaging; HeLa tubulin immunostaining HCS, 24 h; share of cells brighter than vehicle mean+2SD; % tubulin-high responders, % at 10 µM; 200,000 compounds, 0.83% hits;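 active = plate Z-score above 3 for both tubulin-high and condensed-nucleus cell shares, with cell loss under 80%, at 10 µM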;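 note: anti alpha tubulin signal scored within the nucleus-defined area of each cell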
Ba/F3 V617F tox = reduced viability of JAK2V617F-dependent Ba/F3 cells, primary screen, JAK2V617F inhibitor project, cell-based, Ba/F3 EpoR-JAK2V617F, luminescence; inhibition, % at 5.6 µM; ATP luminescence; AID 1446, 2008; 220,000 compounds, 1.1% hits;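 active = inhibition above the campaign mean plus 3 SD over all tested compounds, cut at about 24% in these data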;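 note: cytokine-independent growth of Ba/F3 cells driven by EpoR plus mutant JAK2; 0% = DMSO-treated cells and 100% = JAK inhibitor I control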
bCat nuc transl = modulators of beta-catenin nuclear translocation, primary screen, imaging, HeLa cells, immunofluorescence, high-content. nuclear translocation activity, % at 5 µM. 190,000 compounds, 0.3% hits;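 active = nuclear translocation activity above 50% at 5 µM, with a well cell count of 50 or more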;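 note: per-cell ratio of nuclear to cytoplasmic median beta-catenin stain intensity; plate controls were DMSO negative control for no effect and GSK-3 inhibitor IX positive control for full effect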
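Test system: human HeLa cells, native beta-catenin. Compound dosing: 5 µM primary single dose, 0.1% DMSO, 0.02–20 µM confirmation series. Incubation: compound exposure 24 h at 37°C. Detection: beta-catenin immunostaining with DAPI counterstain, 20x imaging, 6 fields/well. Read-out basis: Nuclear/cytoplasmic beta-catenin signal ratio, % activation.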
An asterisk follows results filed as active; / = no result given.

SMILES	BaF3 parental	APP 5UTR inh	Lmaj promast	MT stabilizer	Ba/F3 V617F tox	bCat nuc transl
COc1cccc(C(=O)NC2CC3CCCC(C2)N3S(=O)(=O)c2ccccc2)c1 (centres undefined)	-7.4	/	/	/	1.6	-1.0
CCC(=O)N(CCc1ccc(S(N)(=O)=O)cc1)C1CC(=O)N(c2ccc(OC)cc2)C1=O (centres undefined)	8.0	-7.5	0.3	3.9	3.0	1.1
CN(C)CCNC(=O)c1ccc2c(c1)N(Cc1ccc(F)cc1)CCS2	2.3	0.6	99.8*	3.5	-1.8	/
COC(=O)Cn1c2c(c3cc(C)ccc31)CCCC2NC(C)c1ccccc1 (centres undefined)	0.2	/	/	/	-3.8	-1.5
N#CC1=C(N)SC(N)=C(C#N)C1Cc1ccccc1	1.0	26.7	55.2*	35.2	5.8	1.5
S=C(NCCc1ccccc1)NC1CC2CCC(C1)N2Cc1ccccc1 (centres undefined)	3.3	9.8	94.2*	1.3	5.5	-1.6
CCc1ccc(N2C(=O)c3cc(N4CCOCC4)c([N+](=O)[O-])cc3C2=O)cc1	8.9	-10.8	-4.5	2.1	-0.2	-3.1
O=C1NC(=Nc2ccccc2)S/C1=C/c1cccs1	10.3	-55.5	-9.4	4.9	4.2	4.6
Cc1cc(=O)c2cccc(Br)c2[nH]1	3.8	13.2	1.7	3.4	-2.4	-2.9
COCCNC(=O)Cn1c(=O)n(CCCCCC(=O)Nc2ccccc2)c(=O)c2sccc21	2.8	5.4	-2.9	3.0	-4.3	0.7
CC[n+]1c(/C=C/Nc2ccccc2)sc2ccccc21	25.6	-14.0	98.8*	17.8	4.6	11.0
CCOC(=O)C1(Cc2ccccc2C(F)(F)F)CCN(CC2CC2)CC1	8.5	-12.0	57.4*	1.2	3.5	-0.5
Cc1ccc(NC(=O)CN2c3cccc4cccc(c34)S2(=O)=O)cc1S(=O)(=O)N1CCOCC1	1.8	-1.1	96.3*	3.5	-1.8	0.8
COc1ccc(NC(=O)c2cn(CCC#N)nc2-c2cc3ccccc3o2)cc1	3.1	45.6*	-1.0	7.2	6.6	-1.5
O=C(NNC(=O)c1ccc([N+](=O)[O-])cc1Cl)c1ccncc1	3.2	-11.6	83.5*	2.2	-0.3	-0.4
Cc1ccc(C(=O)NC(=S)Nc2ccc(CN3CCCCC3)cc2)c(C)c1	5.0	2.2	73.3*	3.7	3.7	0.3
O=S(=O)(Nc1nc2ccccc2s1)c1ccc(Cl)nc1	0.1	/	/	/	-0.2	-2.3
CCOC(=O)CSc1nc(C)cc(C)c1C#N	2.6	0.8	-2.3	3.5	-1.1	-0.8
CCOC(=O)c1cc(-c2ccc(OC)cc2)nc2c1c(C)nn2CCC#N	7.3	10.3	5.9	1.7	-1.2	-2.0
COc1ccc(/C=N/Nc2ncnc3c2[nH]c2ccccc23)c(OC)c1OC	7.0	-0.4	65.8*	1.6	4.0	0.2
C=C(C)COc1ccc(-c2nc(N)ncc2-c2ccc(OC)cc2)c(O)c1	3.2	-8.6	29.8	1.6	-5.8	-0.1
COc1ccc(-c2n(Cc3ccccc3)c3ccccc3[n+]2Cc2ccccc2)cc1	74.5*	-13.3	99.6*	10.9*	96.0*	-0.4
O=C(Nc1cccs1)Nc1c(F)cc(F)cc1Br	9.4	-14.3	20.8	1.2	-1.6	/
Cc1ccc(C(=O)N2CC3(C(C)C)CN(C(=O)c4ccc(C)cc4)CC(C(C)C)(C2)C3=O)cc1	1.2	-9.0	95.4*	2.1	-4.3	-3.1
Cn1cc(CNC(=O)C2CCCCC2)cn1	1.5	-1.6	0.7	3.3	-0.4	-1.0
SMILES	BaF3 parental	APP 5UTR inh	Lmaj promast	MT stabilizer	Ba/F3 V617F tox	bCat nuc transl
Cc1ccc(NC2=C(Cl)C(=O)OC2OC(C)C)c(C)c1 (centres undefined)	9.0	-1.2	-1.2	2.8	0.1	1.0
CCN1CCN(CCNC(=O)c2ccc3c(c2)N(Cc2ccc(F)cc2)C(=O)/C(=C/c2ccccc2)S3)CC1	5.3	15.0	100.6*	3.8	1.3	2.5
NS(=O)(=O)c1ccc(CNC(=S)NCc2ccc(Cl)cc2)cc1	3.7	-19.2	-2.2	11.1*	-0.6	1.1
O=C(O)C(=O)/C(=C\c1cccc2ccccc12)c1ccc2ccccc2n1	6.1	0.4	-5.8	41.3*	0.3	/
COc1ccc(OC)c(NC(=S)N2CCN(C/C=C/c3ccccc3)CC2)c1	1.8	5.8	29.0	2.8	-1.8	-0.2
CCC(C)NC(=O)c1ccccc1NC(=O)CN(c1ccc(OC)cc1)S(C)(=O)=O (centres undefined)	3.2	-15.2	-1.4	2.2	0.5	/
O=C(c1cccc(S(=O)(=O)NCc2ccccc2)c1)N1CCN(Cc2ccccc2)CC1	3.5	-17.9	11.7	1.5	-5.4	0.1
CC(=O)Nc1ccc(-c2csc(Nc3cc(C)ccn3)n2)cc1	1.1	-40.5	59.9*	5.8	-0.8	0.5
COc1ccc(N(C(=O)c2ccco2)C(C(=O)NC2CCCCC2)c2cccs2)cc1OC (centres undefined)	-0.6	-2.9	-1.3	3.0	-2.1	-0.2
COc1ccc(CC(=O)NNC(=O)c2cnccn2)cc1	5.8	8.6	-5.6	2.9	2.4	-1.7
COc1cnc(-c2ccccn2)nc1Sc1c(Cl)cccc1Cl	2.1	/	46.7	1.5	-0.2	/
CCCCCCOc1ccc(NC(=O)CC2C(=O)N(CC)C(=S)N2Cc2ccco2)cc1 (centres undefined)	0.3	-16.9	65.7*	4.1	5.2	0.3
O=C(Nc1cccn(Cc2ccc(F)cc2)c1=O)NC1CCCCC1	7.3	12.3	83.3*	2.3	-0.4	0.9
Cc1cccnc1Nc1nc(-c2ccc(O)cc2O)cs1	3.8	-35.9	17.9	3.9	-0.6	0.1
C=CCc1cc(Cl)ccc1OCCCNC(C)C	1.9	9.4	99.7*	5.9	-1.3	-2.9
CCCN(CCC)CC(O)Cn1cc(/C=C/C(=O)c2cccs2)c2ccccc21 (centres undefined)	-1.2	-10.3	63.8*	4.7	-1.4	1.4
Cn1c(=O)c(C(=O)COC(=O)c2cc(-c3ccco3)nc3ccccc23)c(N)n(CC2CC2)c1=O	0.3	-6.5	62.1*	4.4	-2.6	/
CC(=O)C1=C(C)NC(SCC(=O)c2ccccc2)=C(C#N)C1c1ccco1 (centres undefined)	3.0	-16.0	7.8	2.5	1.3	-2.5
Cc1ccc2nc(-c3cccnc3)c(NC3CCCCC3)n2c1	5.3	11.7	88.1*	1.2	-1.9	-0.3
c1ccc(Cn2nnnc2CN2CCN(Cc3ccc4c(c3)OCO4)CC2)cc1	3.8	1.5	88.5*	2.3	-0.2	-2.4
COc1cc(/C=N/NC(=O)c2ccc(COc3cc(C)ccc3C(C)C)cc2)cc(OC)c1O	1.7	14.5	37.0	3.3	-3.5	-0.7

Screening data (PubChem BioAssay)
